Results taken from PubChem BioAssay AID504353 (Broad Institute, 2011).
The source made the active and inactive calls.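 Rule for the calls: active = fitted curve climbs past 10% caspase activation, relative to the positive control, at or below the top valid tested dose; inactive = the rest, including activity in the opposite direction.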

Test system: not listed separately
Assay: caspase activation in wild-type mouse fibroblasts, dose response, counter-screen for A1 inhibitor project, cell-based, wild-type MEF, luminescence, dry powder, set 4 (AID 504353)
Conditions: wild-type MEF caspase-3/7 activation, CaspaseGlo luminescence, 3 h; at 35 µM (top of the series)
Summary of the method: (§1)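 Material: unprimed wild-type mouse embryonic fibroblasts lacking A1/BIM co-expression. Amount: 2500 cells/well. Medium: RPMI-1640 growth medium with 10% FBS. Doses: compound delivered to cells by pin transfer. Schedule: 3 h compound exposure, 37 °C. Measured by: CaspaseGlo luminescence, 1 h reagent step. Read-out basis: caspase activation level from luminescent signal.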

SMILES | caspase activation
COc1ccc(CCNc2nc(N3CCOCC3)nc(N3CCOCC3)n2)cc1OC | 0.427% (inactive)
O=C(COc1ccc(Cl)cc1Cl)NNc1nc(N2CCOCC2)nc(N2CCOCC2)n1 | 2.07% (inactive)
CCn1c(=O)c([N+](=O)[O-])c(Sc2ccc(C)cc2)c2ccccc21 | 0.55% (inactive)
C/C(=N\Nc1nc(N2CCCCC2)nc(N2CCCCC2)n1)c1ccc(F)cc1 | 0.729% (inactive)
Cc1ccc(Sc2c(Sc3ccc(C)cc3)c3ccccc3n(C)c2=O)cc1 | -0.533% (inactive)
COCCn1c(=O)c(Sc2ccc(C)cc2)c(Sc2ccc(C)cc2)c2ccccc21 | 0.618% (inactive)
O=c1[nH]c2ccccc2c(Cl)c1[N+](=O)[O-] | -2.56% (inactive)

Test system: wild-type MEF caspase-3/7 activation, CaspaseGlo luminescence, 3 h
Assay: as above
Conditions: not given
Summary of the method: as §1

SMILES | AC10 [µM]
O=c1c([N+](=O)[O-])c(Cl)c2ccccc2n1Cc1ccccc1 | 3.93
COCCn1c(=O)c([N+](=O)[O-])c(Sc2ccc(C)cc2)c2ccccc21 | 22
Cc1ccc(Sc2c([N+](=O)[O-])c(=O)n(Cc3ccccc3)c3ccccc23)cc1 | 21.7
Cn1c(=O)c([N+](=O)[O-])c(-n2cnc3ccccc32)c2ccccc21 | 26.1
Cn1c(=O)c([N+](=O)[O-])c(Cl)c2ccccc21 | 2.9
